From ChEMBL document CHEMBL1138415, “Analogues of the dopamine D2 receptor antagonist L741,626: Binding, function, and SAR” (Bioorg Med Chem Lett, 2007)

Assays:
[1] = molecular target: T1, D(3) dopamine receptor (Homo sapiens, UniProt P35462); assay: Displacement of [125I]IABN from human dopamine D3 receptor expressed in HEK293 cells; assay type: cell-based
[2] = molecular target: T2, D(4) dopamine receptor (Homo sapiens, UniProt P21917); assay: Displacement of [125I]IABN from human dopamine D4 receptor expressed in HEK293 cells; assay type: cell-based
T2 sequence (P21917 whole entry): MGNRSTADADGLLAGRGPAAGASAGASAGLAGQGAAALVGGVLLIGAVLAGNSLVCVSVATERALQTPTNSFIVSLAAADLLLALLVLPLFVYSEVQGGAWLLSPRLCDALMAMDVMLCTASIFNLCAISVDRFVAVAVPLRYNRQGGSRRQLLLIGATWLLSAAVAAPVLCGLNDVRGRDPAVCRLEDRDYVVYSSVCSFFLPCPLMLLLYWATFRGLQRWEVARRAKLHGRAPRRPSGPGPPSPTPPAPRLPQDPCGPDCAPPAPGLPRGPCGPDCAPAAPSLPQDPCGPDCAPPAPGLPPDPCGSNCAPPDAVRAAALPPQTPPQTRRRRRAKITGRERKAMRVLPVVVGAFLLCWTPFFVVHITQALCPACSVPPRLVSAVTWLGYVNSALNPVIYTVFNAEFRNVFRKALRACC
Method in brief: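 Competition binding on HEK 293 cells transfected with human D2L or D4 dopamine receptors; radioligand [125I]IABN displaced by test ligand; Ki values derived.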

[3] = molecular target: T3, D(2) dopamine receptor (Homo sapiens, UniProt P14416); assay: Displacement of [125I]IABN from human dopamine D2L receptor expressed in HEK293 cells; assay type: cell-based
T3 sequence (P14416 whole entry): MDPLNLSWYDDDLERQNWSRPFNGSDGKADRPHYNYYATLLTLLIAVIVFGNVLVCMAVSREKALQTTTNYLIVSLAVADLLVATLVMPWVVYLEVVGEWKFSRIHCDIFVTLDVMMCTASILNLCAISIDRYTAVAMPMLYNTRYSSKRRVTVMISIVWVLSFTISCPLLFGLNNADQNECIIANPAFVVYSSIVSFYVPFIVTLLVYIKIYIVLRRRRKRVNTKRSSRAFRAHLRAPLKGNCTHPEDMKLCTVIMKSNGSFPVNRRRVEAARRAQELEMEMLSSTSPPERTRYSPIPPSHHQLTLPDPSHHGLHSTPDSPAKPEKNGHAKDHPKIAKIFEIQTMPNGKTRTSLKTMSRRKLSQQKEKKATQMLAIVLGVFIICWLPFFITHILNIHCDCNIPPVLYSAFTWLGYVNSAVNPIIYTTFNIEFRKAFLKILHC

[4] = species: Homo sapiens; assay: Selectivity for human dopamine D2L receptor over human dopamine D3 receptor
[5] = species: Homo sapiens; assay: Selectivity for human dopamine D2L receptor over human dopamine D4 receptor
[6] = molecular target: T3, D(2) dopamine receptor; assay: Antagonist activity at human dopamine D2 receptor expressed in CHO cells assessed as inhibition of quinpirole stimulated mitogenesis; assay type: functional, cell-based
Method in brief: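 Functional mitogenesis assay in CHO cells transfected with human D2 receptor; antagonism measured as inhibition of quinpirole-stimulated mitogenesis (agonism tested as stimulation); EC50 reported; run via NIDA CTDP contract protocol.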

[7] = molecular target: T1, D(3) dopamine receptor; assay: Antagonist activity at human dopamine D3 receptor expressed in CHO cells assessed as inhibition of quinpirole stimulated mitogenesis; assay type: functional, cell-based

T1 sequence (P35462 whole entry): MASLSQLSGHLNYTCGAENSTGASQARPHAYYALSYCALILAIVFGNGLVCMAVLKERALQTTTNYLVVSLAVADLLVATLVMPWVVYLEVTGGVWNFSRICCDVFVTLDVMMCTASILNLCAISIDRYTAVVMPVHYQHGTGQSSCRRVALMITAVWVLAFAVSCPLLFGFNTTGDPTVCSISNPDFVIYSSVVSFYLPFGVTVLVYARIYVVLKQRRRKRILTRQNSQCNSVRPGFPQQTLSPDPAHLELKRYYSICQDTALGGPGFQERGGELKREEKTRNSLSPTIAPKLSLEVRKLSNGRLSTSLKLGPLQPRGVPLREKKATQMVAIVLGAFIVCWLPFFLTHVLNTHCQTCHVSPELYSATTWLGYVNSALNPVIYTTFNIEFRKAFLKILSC

Row | SMILES | Ki [1] | Ki [2] | Ki [3] | Ratio Ki [4] | Ratio Ki [5] | EC50 [6] | EC50 [7]
1 | NCC1(c2ccc(Cl)cc2)CCN(Cc2c[nH]c3ccccc23)CC1 | > 5000 nM | > 20000 nM | > 10000 nM |  |  |  | 
2 | OC1(c2ccc(Cl)c(Cl)c2)CCN(Cc2n[nH]c3ccccc23)CC1 | 156 nM | 677 nM | 438 nM | 0.4 | 2 |  | 
3 | OC1(c2ccc(Cl)c(Cl)c2)CCN(Cc2c[nH]c3ccccc23)CC1 | 111 nM | 1100 nM | 6.9 nM | 16 | 159 | 15.3 nM | 41.5 nM
4 | CSc1ccc(C2(O)CCN(Cc3c[nH]c4ccccc34)CC2)cc1 | 638 nM | 319 nM | 23.9 nM | 27 | 13 |  | 
5 | CC(=O)NCC1(c2ccc(Cl)cc2)CCN(Cc2c[nH]c3ccccc23)CC1 | 12500 nM | 4450 nM | 2000 nM | 6 | 2 |  | 
6 | OC1(c2ccc(Cl)c(Cl)c2)CCN(Cc2coc3ccccc23)CC1 | 28 nM | 167 nM | 21 nM | 1 | 8 |  | 
7 | OC1(c2ccc(Cl)cc2)CCN(Cc2n[nH]c3ccccc23)CC1 | 440 nM | 2150 nM | 548 nM | 1 | 4 |  | 
8 | OC1(c2ccc(Cl)cc2)CCN(Cc2c[nH]c3ccccc23)CC1 | 163 nM | 1520 nM |  |  |  |  | 90.4 nM
9 | OC1(c2cccc(C(F)(F)F)c2)CCN(Cc2c[nH]c3ccccc23)CC1 | 570 nM | 3750 nM | 106 nM | 5 | 35 | 69.1 nM | 
10 | COc1ccc2[nH]cc(CN3CCC(O)(c4ccc(SC)cc4)CC3)c2c1 | 580 nM | 567 nM | 5.5 nM | 105 | 103 |  | 
11 | COC1(c2ccc(Cl)cc2)CCN(Cc2c[nH]c3ccccc23)CC1 | 262 nM | 34.1 nM | 68.1 nM | 4 |  | 34.7 nM | 248 nM
12 | C=CCOC1(c2ccc(Cl)cc2)CCN(Cc2c[nH]c3ccccc23)CC1 | 718 nM | 1190 nM | 165 nM | 4 | 7 |  | 
13 | Cc1[nH]c2ccccc2c1CN1CCC(O)(c2ccc(Cl)cc2)CC1 | 44.1 nM | 2990 nM | 15.4 nM | 3 | 194 | 2.13 nM | 20.2 nM
14 | OCC1(c2ccc(Cl)cc2)CCN(Cc2c[nH]c3ccccc23)CC1 | 106 nM | 1940 nM | 2370 nM | 0.04 | 1 |  | 
15 | CCCCCCOc1ccc(C2(O)CCN(Cc3c[nH]c4ccccc34)CC2)cc1 | 1950 nM | 1490 nM | 159 nM | 12 | 9 | 216 nM | 
16 | CSc1ccc(C2(O)CCN(Cc3coc4ccccc34)CC2)cc1 | 139 nM | 153 nM | 54 nM | 3 | 3 |  | 
17 | OC1(c2ccc(Cl)cc2)CCCN(Cc2c[nH]c3ccccc23)C1 (stereo unspecified) | 4270 nM | 2440 nM | 4270 nM | 1 | 1 |  | 

Row | SMILES | Ki [1] | Ki [2] | Ki [3] | Ratio Ki [4] | Ratio Ki [5] | EC50 [6] | EC50 [7]
18 | OC1(c2ccc(F)cc2)CCN(Cc2c[nH]c3ccccc23)CC1 | 490 nM | 6090 nM | 127 nM | 4 | 48 |  | 
19 | NC1(c2ccc(Cl)cc2)CCN(Cc2c[nH]c3ccccc23)CC1 | 382 nM | 2290 nM | 184 nM | 2 | 12 |  | 
20 | FC1(c2ccc(Cl)cc2)CCN(Cc2c[nH]c3ccccc23)CC1 | 211 nM | 365 nM | 120 nM | 2 | 3 |  | 
21 | OC1(c2ccccc2Cl)CCN(Cc2c[nH]c3ccccc23)CC1 | 1860 nM | 2820 nM | 382 nM | 5 | 7 | 586 nM | 
22 | OC1(c2ccc(Cl)cc2)CCN(Cc2cc3ccccc3[nH]2)CC1 |  | > 20000 nM | > 10000 nM |  |  |  | 
23 | CCOC(=O)C1(c2ccc(Cl)cc2)CCN(Cc2c[nH]c3ccccc23)CC1 | 724 nM | 3520 nM | 58.8 nM | 12 | 60 |  | 
24 | Oc1ccc(C2(O)CCN(Cc3c[nH]c4ccccc34)CC2)cc1 | 16800 nM | 1360 nM | 5360 nM | 3 | 0.3 |  | 
25 | OC1(c2ccc(-c3ccccc3)cc2)CCN(Cc2c[nH]c3ccccc23)CC1 | 467 nM | 129 nM | 98.4 nM | 5 | 1 |  | 
26 | COc1ccc(C2(O)CCN(Cc3c[nH]c4ccccc34)CC2)cc1 | 2130 nM | 679 nM | 177 nM | 12 | 4 |  | 
27 | COC(=O)C1(c2ccc(Cl)cc2)CCN(Cc2c[nH]c3ccccc23)CC1 | 544 nM | 3930 nM | 60 nM | 9 | 66 | 76.7 nM | 
28 | OC1(c2ccc(Cl)cc2)CCCN(Cc2c[nH]c3ccccc23)CC1 (stereo unspecified) | 2100 nM | 3870 nM | 201 nM | 10 | 19 | 260 nM | 
29 | N#CC1(c2ccc(Cl)cc2)CCN(Cc2c[nH]c3ccccc23)CC1 | 684 nM | 2270 nM | 199 nM | 3 | 11 | 225 nM | 
30 | OC1(Cc2ccc(Cl)cc2)CCN(Cc2c[nH]c3ccccc23)CC1 | 5480 nM | 3930 nM | 2890 nM | 2 | 1 |  | 
31 | CC(=O)NC1(c2ccc(Cl)cc2)CCN(Cc2c[nH]c3ccccc23)CC1 | 193 nM | 348 nM | 83.1 nM | 2 | 4 | 24.8 nM | 
32 | OC1(c2cccc(Cl)c2)CCN(Cc2c[nH]c3ccccc23)CC1 | 450 nM | 3540 nM | 129 nM | 3 | 27 | 83.4 nM | 
33 | OC1(c2ccc(Cl)cc2)CCN(Cc2coc3ccccc23)CC1 | 53 nM | 404 nM | 21 nM | 3 | 19 |  | 
